The source of these data is ChEMBL document CHEMBL1132986, “Novel and selective calcitonin-inducing agents” (J Med Chem, 2000).

pIC50: −log10 of the molar value.

For the first experiment, the target named is T1, Phosphodiesterase 4 (Homo sapiens, UniProt P27815+Q08499+Q07343+Q08493). Put plainly: Concentration at which 50% of the activity of the Phosphodiesterase 4 from Human U937 cells is inhibited. It is filed as cell-based. The conditions noted are these: u-937.
What is called pIC50 is −log10 of the IC50, conventionally taken in molar units. Read a low pIC50 as a large IC50. For `CCCCn1c(=O)c2c(ncn2S(=O)(=O)c2cc(C)c(Cl)cc2C)n(CCCC)c1=O`, the pIC50 was 4.63.

For the compound `CCCCn1c(=O)c2c(ncn2S(=O)(=O)c2ccccc2C(=O)OC)n(CCCC)c1=O`, the pIC50 is 5.89.

Compound `CCCCn1c(=O)c2c(ncn2S(=O)(=O)Cc2ccccc2)n(CCCC)c1=O` showed a pIC50 of 5.49.

Take `CCCCn1c(=O)c2c(ncn2S(=O)(=O)c2ccc(OC)c(OC)c2)n(CCCC)c1=O`: the pIC50 was 5.92.

Consider `CCCCn1c(=O)c2c(ncn2S(=O)(=O)CCCCl)n(CCCC)c1=O`, for which the pIC50 is 5.39.

Take `CCCCn1c(=O)c2c(ncn2S(=O)(=O)c2c(C)cc(C)cc2C)n(CCCC)c1=O`: the pIC50 is 5.22.

Consider `CCCCn1c(=O)c2c(ncn2S(C)(=O)=O)n(CCCC)c1=O`, for which the pIC50 is 4.60.

The next experiment deals with T1, Phosphodiesterase 4. Put plainly: Percent rolipram activity at 30 uM (PDE 30 assay).
Details: not given
It is filed as protein assay. The essentials: (§1)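 U937 PDE4 preparation, 1 µM [3H]cAMP, 37 °C, test compound at 30 µM. Activity scaled to rolipram: no rolipram inhibition = 0%, full rolipram inhibition (10 µM) = 100%.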
Compound `CCCCn1c(=O)c2c(ncn2CC(C)=O)n(CCCC)c1=O` [DENBUFYLLINE] had a Rolipram activity of 100%.

Another experiment deals with T1, Phosphodiesterase 4. Put plainly: PDE4 30 assay to measure the percent rolipram activity of the PDE4 assay at 30 micro M concentration of the compound.
Details: not given
It is filed as protein assay. The essentials:
as §1
In the case of `CCCCn1c(=O)c2c(ncn2S(=O)(=O)c2ccc(C(C)(C)C)cc2)n(CCCC)c1=O`, the PDE4 inhibition relative to rolipram is 33%.

For the compound `CCCCn1c(=O)n(CCC(C)C)c(=O)c2c1ncn2S(=O)(=O)c1ccc(OC)c(OC)c1`, the PDE4 inhibition relative to rolipram was 86%.

The compound `CCCCn1c(=O)c2c(nc(C)n2S(=O)(=O)c2ccc(OC)c(OC)c2)n(CCCC)c1=O` came in with a PDE4 inhibition relative to rolipram of 100%.

As to `CCCCn1c(=O)[nH]c(=O)c2c1ncn2S(=O)(=O)c1ccc(OC)c(OC)c1`, the PDE4 inhibition relative to rolipram came to 25%.

Compound `CCCCn1c(=O)c2c(ncn2S(=O)(=O)c2cc(C)c(Cl)cc2C)n(CCCC)c1=O` had a PDE4 inhibition relative to rolipram of 72%.

With `CCCCCCCCn1c(=O)c2c(ncn2S(=O)(=O)c2ccc(OC)c(OC)c2)n(CCCC)c1=O`, the PDE4 inhibition relative to rolipram was 0%.

Regarding `CCCCn1c(=O)n(CC2CCC2)c(=O)c2c1ncn2S(=O)(=O)c1ccc(OC)c(OC)c1`, the PDE4 inhibition relative to rolipram was 87%.

`CCCCn1c(=O)c2c(ncn2S(=O)(=O)c2cccc3ccccc23)n(CCCC)c1=O` gave a PDE4 inhibition relative to rolipram of 17%.

With `CCCCn1c(=O)c2c(nc(C)n2S(=O)(=O)CCCCl)n(CCCC)c1=O`, the PDE4 inhibition relative to rolipram worked out at 95%.

For `CCCCn1c(=O)c2c(nc(C)n2S(=O)(=O)c2ccccc2)n(CCCC)c1=O`, the PDE4 inhibition relative to rolipram is 100%.

For `CCCCn1c(=O)c2c(ncn2S(=O)(=O)Cc2ccccc2)n(CCCC)c1=O`, the PDE4 inhibition relative to rolipram amounted to 7%.

`CCCCn1c(=O)c2c(ncn2S(=O)(=O)c2c(C)cc(C)cc2C)n(CCCC)c1=O` returned a PDE4 inhibition relative to rolipram of 58%.

In another experiment the target is T1, Phosphodiesterase 4. The experiment is described as follows: PDE4 30 assay to measure the percent rolipram activity of the PDE4 assay at 30 uM concentration of the compound.
Details: not given
It is filed as protein assay. The essentials: as §1
Compound `CCCCn1c(=O)c2c(ncn2S(=O)(=O)c2ccccc2C(=O)OC)n(CCCC)c1=O` had a PDE4 inhibition relative to rolipram of 61%.

With `CCCCn1c(=O)c2c(ncn2S(=O)(=O)c2ccc(OC)c(OC)c2)n(CCCC)c1=O`, the PDE4 inhibition relative to rolipram came to 59%.

As to `CCCCn1c(=O)c2c(ncn2S(=O)(=O)CCCCl)n(CCCC)c1=O`, the PDE4 inhibition relative to rolipram came to 71%.

In the case of `CCCCn1c(=O)c2c(ncn2S(C)(=O)=O)n(CCCC)c1=O`, the PDE4 inhibition relative to rolipram was 84%.

A further experiment concerns Rattus norvegicus. Put plainly: The compound was tested for its bone protection activity at 30 mg/kg/day by intra peritoneal administration. It is filed as functional.
Details: not given
The gist of the method: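 Mature female Sprague-Dawley rats, bilaterally ovariectomized or sham-operated, 4-5 days recovery; compound in 1% Tween 80 in saline, i.p. 30 mg/kg/day for 4 weeks; 7-8 rats per group. Proximal tibia trabecular BMD by QCT under ketamine/xylazine/acepromazine; % protection with OVX = 0%, sham = 100%; p < 0.05.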
`CCCCn1c(=O)c2c(ncn2S(=O)(=O)c2cc(C)c(Cl)cc2C)n(CCCC)c1=O` had a Protection of 52%.

Compound `CCCCn1c(=O)c2c(ncn2S(=O)(=O)c2cccc3ccccc23)n(CCCC)c1=O` returned a Protection of 37%.

Regarding `CCCCn1c(=O)c2c(ncn2S(=O)(=O)Cc2ccccc2)n(CCCC)c1=O`, the Protection stood at 25%.

`CCCCn1c(=O)c2c(ncn2S(=O)(=O)c2ccc(OC)c(OC)c2)n(CCCC)c1=O` came in with a Protection of 35%.

Compound `CCCCn1c(=O)c2c(ncn2S(=O)(=O)CCCCl)n(CCCC)c1=O` yielded a Protection of 47%.

`CCCCn1c(=O)c2c(ncn2CC(C)=O)n(CCCC)c1=O` [DENBUFYLLINE] came in with a Protection of 49%.

With `CCCCn1c(=O)c2c(ncn2S(=O)(=O)c2c(C)cc(C)cc2C)n(CCCC)c1=O`, the Protection is 50%.

Another experiment relates to Rattus norvegicus. The experiment is described as follows: The compound was tested for its bone protection activity at 50 mg/kg/day by oral administration.
Details: not given
`CCCCn1c(=O)c2c(ncn2S(=O)(=O)CCCCl)n(CCCC)c1=O` registered a Protection of 50%.

The next experiment deals with C3 cells. The experiment is described as follows: Calcitonin (CT) secretion/RIA assay to measure the ability of compound to increase cellular levels and secretion of human CT.
Details: not given
Regarding `CCCCn1c(=O)c2c(ncn2S(=O)(=O)c2ccc(C(C)(C)C)cc2)n(CCCC)c1=O`, the CTS was 5.1.

Consider `CCCCn1c(=O)n(CCC(C)C)c(=O)c2c1ncn2S(=O)(=O)c1ccc(OC)c(OC)c1`, for which the CTS turned out to be 3.7.

Consider `CCCCn1c(=O)c2c(nc(C)n2S(=O)(=O)c2ccc(OC)c(OC)c2)n(CCCC)c1=O`, for which the CTS is 2.6.

With `CCCCn1c(=O)[nH]c(=O)c2c1ncn2S(=O)(=O)c1ccc(OC)c(OC)c1`, the CTS is 0.8.

Regarding `CCCCn1c(=O)c2c(ncn2S(=O)(=O)c2cc(C)c(Cl)cc2C)n(CCCC)c1=O`, the CTS is listed as 5.3.

On to `CCCCCCCCn1c(=O)c2c(ncn2S(=O)(=O)c2ccc(OC)c(OC)c2)n(CCCC)c1=O`, for which the CTS is on record as 1.1.

On to `CCCCn1c(=O)n(CC2CCC2)c(=O)c2c1ncn2S(=O)(=O)c1ccc(OC)c(OC)c1`, for which the CTS was determined as 0.9.

Consider `CCCCn1c(=O)c2c(ncn2S(=O)(=O)c2cccc3ccccc23)n(CCCC)c1=O`, for which the CTS was found to be 4.5.

On to `CCCCn1c(=O)c2c(nc(C)n2S(=O)(=O)CCCCl)n(CCCC)c1=O`, for which the CTS was 4.1.

Take `CCCCn1c(=O)c2c(nc(C)n2S(=O)(=O)c2ccccc2)n(CCCC)c1=O`: the CTS stood at 4.

As for `CCCCn1c(=O)c2c(ncn2S(=O)(=O)c2ccccc2C(=O)OC)n(CCCC)c1=O`, the CTS is on record as 3.1.

Turning to `CCCCn1c(=O)c2c(ncn2S(=O)(=O)Cc2ccccc2)n(CCCC)c1=O`, the CTS was 5.1.

Regarding `CCCCn1c(=O)c2c(ncn2S(=O)(=O)c2ccc(OC)c(OC)c2)n(CCCC)c1=O`, the CTS is recorded as 4.7.

Regarding `CCCCn1c(=O)c2c(ncn2S(=O)(=O)CCCCl)n(CCCC)c1=O`, the CTS is given as 3.6.

For the compound `CCCCn1c(=O)c2c(ncn2CC(C)=O)n(CCCC)c1=O` [DENBUFYLLINE], the CTS is reported as 3.5.

Regarding `CCCCn1c(=O)c2c(ncn2S(=O)(=O)c2c(C)cc(C)cc2C)n(CCCC)c1=O`, the CTS is 4.

With `CCCCn1c(=O)c2c(ncn2S(C)(=O)=O)n(CCCC)c1=O`, the CTS worked out at 4.7.

Another experiment has as its system C3 cells. Put plainly: CT-luci reporter gene assay to measure the ability to increase transcription of a […] linked to the human CT gene.
Details: not given
A general note: In a reporter assay the amount or activity of a reporter protein is the signal.
In the case of `CCCCn1c(=O)c2c(ncn2S(=O)(=O)c2ccc(C(C)(C)C)cc2)n(CCCC)c1=O`, the TAR was determined as 1.8.

Compound `CCCCn1c(=O)n(CCC(C)C)c(=O)c2c1ncn2S(=O)(=O)c1ccc(OC)c(OC)c1` yielded a TAR of 2.6.

`CCCCn1c(=O)c2c(nc(C)n2S(=O)(=O)c2ccc(OC)c(OC)c2)n(CCCC)c1=O` yielded a TAR of 1.5.

Compound `CCCCn1c(=O)[nH]c(=O)c2c1ncn2S(=O)(=O)c1ccc(OC)c(OC)c1` showed a TAR of 1.3.

Take `CCCCn1c(=O)c2c(ncn2S(=O)(=O)c2cc(C)c(Cl)cc2C)n(CCCC)c1=O`: the TAR came out at 2.5.

`CCCCCCCCn1c(=O)c2c(ncn2S(=O)(=O)c2ccc(OC)c(OC)c2)n(CCCC)c1=O`: the TAR is listed as 0.7.

For `CCCCn1c(=O)n(CC2CCC2)c(=O)c2c1ncn2S(=O)(=O)c1ccc(OC)c(OC)c1`, the TAR amounted to 2.9.

The compound `CCCCn1c(=O)c2c(ncn2S(=O)(=O)c2cccc3ccccc23)n(CCCC)c1=O` showed a TAR of 2.5.

As for `CCCCn1c(=O)c2c(nc(C)n2S(=O)(=O)CCCCl)n(CCCC)c1=O`, the TAR was determined as 1.7.

Consider `CCCCn1c(=O)c2c(nc(C)n2S(=O)(=O)c2ccccc2)n(CCCC)c1=O`, for which the TAR was 1.7.

As to `CCCCn1c(=O)c2c(ncn2S(=O)(=O)Cc2ccccc2)n(CCCC)c1=O`, the TAR amounted to 2.3.

In turn, `CCCCn1c(=O)c2c(ncn2S(=O)(=O)c2ccc(OC)c(OC)c2)n(CCCC)c1=O` registered a TAR of 2.5.

The compound `CCCCn1c(=O)c2c(ncn2CC(C)=O)n(CCCC)c1=O` [DENBUFYLLINE] registered a TAR of 2.1.

The compound `CCCCn1c(=O)c2c(ncn2S(=O)(=O)c2c(C)cc(C)cc2C)n(CCCC)c1=O` came in with a TAR of 1.9.

A further experiment relates to C3 cells. The description is as above.
Details: not given
The source holds these as a separate data set.
Compound `CCCCn1c(=O)c2c(ncn2S(=O)(=O)c2ccccc2C(=O)OC)n(CCCC)c1=O` returned a TAR of 3.5.

Take `CCCCn1c(=O)c2c(ncn2S(=O)(=O)CCCCl)n(CCCC)c1=O`: the TAR was 2.1.

Regarding `CCCCn1c(=O)c2c(ncn2S(C)(=O)=O)n(CCCC)c1=O`, the TAR is given as 1.9.
